The values below come from ChEMBL document CHEMBL1145471, “Small molecule regulators of autophagy identified by an image-based high-throughput screen” (Proc Natl Acad Sci U S A, 2007).

Common to all, as to format: functional
Assay [1] has as its system H4. Nature of the assay: Increase in light chain 3-GFP+ autophagosome vesicle number per cell in human H4 cells at 8.9 uM after 24 hrs by high throughput fluorescence microscopy relative to control. The method, boiled down:
(§1)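 H4 cells stably expressing LC3-GFP, grown in DMEM with 10% FBS, penicillin/streptomycin and 2 mM L-glutamine at 37°C, 5% CO2. Cells were seeded in 96-well plates and exposed to library compounds at 3–12 μM for 24 h, then fixed in 4% paraformaldehyde and stained with 3 μg/ml DAPI. LC3-GFP spot number, size and intensity were measured by high-throughput fluorescence microscopy and expressed relative to DMSO. Triplicates, mean ± SD.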

For assay [2], the system named is H4. As to the kind of experiment: Increase in light chain 3-GFP+ autophagosome vesicle area per cell in human H4 cells at 8.9 uM after 24 hrs by high throughput fluorescence microscopy relative to control. The procedure, abridged:
(§2)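 H4 cells stably expressing LC3-GFP, seeded in 96-well plates and exposed to compound for 24 h; screening concentrations were 3–12 μM, with rapamycin 0.22 μM and bafilomycin A1 0.40 μM. Cells fixed in 4% paraformaldehyde and stained with 3 μg/ml DAPI. Number, size and intensity of LC3-GFP spots measured by high-throughput fluorescence microscopy and expressed as percent of DMSO-treated wells. Rapamycin was the positive control. Triplicate wells, mean ± SD; experiments repeated three times.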

Assay [3] concerns H4. As to the kind of experiment: Induction of light chain 3-GFP level in human H4 cells at 8.9 uM after 24 hrs by high throughput fluorescence microscopy relative to control. The method, boiled down:
as §1

In assay [4] the test system is H4. As to the kind of experiment: Increase in light chain 3-GFP+ autophagosome vesicle intensity per cell in human H4 cells at 8.9 uM after 24 hrs by high throughput fluorescence microscopy relative to control. The procedure, abridged: (§3)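 H4 cells stably expressing LC3-GFP were grown in DMEM with 10% FBS and 2 mM L-glutamine at 37°C, 5% CO2. They were exposed to each compound for 24 h, with DMSO as negative and rapamycin as positive control. Cells were then fixed in 4% paraformaldehyde and stained with 3 μg/ml DAPI. High-throughput fluorescence imaging scored LC3-GFP spot number, size and intensity, expressed relative to DMSO. Mean ± SD of triplicates; experiments repeated three times.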

In assay [5] the test system is H4. As to the kind of experiment: Increase in light chain 3-GFP+ autophagosome vesicle number per cell in human H4 cells at 4.8 uM after 24 hrs by high throughput fluorescence microscopy relative to control. The method, boiled down: (§4)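 H4 cells stably expressing LC3-GFP, kept in DMEM/10% FBS at 37°C, 5% CO2, were seeded in 96-well plates and exposed to compound for 24 h. Cells were then fixed in 4% paraformaldehyde and stained with 3 μg/ml DAPI. Automated fluorescence microscopy scored the number, size and intensity of LC3-GFP spots. Values are percent of DMSO wells, in triplicate, mean ± SD. Rapamycin served as positive control.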

Assay [6] relates to H4. Nature of the assay: Induction of light chain 3-GFP level in human H4 cells at 4.8 uM after 24 hrs by high throughput fluorescence microscopy relative to control. The procedure, abridged:
as §4

Assay [7] deals with H4. As to the kind of experiment: Increase in light chain 3-GFP+ autophagosome vesicle intensity per cell in human H4 cells at 7.71 uM after 24 hrs by high throughput fluorescence microscopy relative to control. The procedure, abridged: as §3
Assay [8] deals with H4. Nature of the assay: Increase in long-lived protein degradation in human H4 cells after 1 hr relative to control. More on the design: concentration or dose not given beside the values.
For assay [9], the system named is H4. Nature of the assay: Effect on FYVE-RFP+ vesicle intensity per cell in human H4 cells after 2 hrs relative to control. More on the design: concentration or dose not given beside the values. The method, boiled down: (§5)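 H4 cells stably expressing FYVE-RFP (H4-FYVE), grown in DMEM with 10% FBS, penicillin/streptomycin and 2 mM L-glutamine at 37°C, 5% CO2, seeded in 96-well plates and exposed to compound. Fixed in 4% paraformaldehyde, nuclei stained with 3 μg/ml DAPI, FYVE-RFP+ vesicles quantified by high-throughput fluorescence microscopy against DMSO control. Triplicate wells, mean ± SD.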

Assay [10] deals with H4. As to the kind of experiment: Increase in light chain 3-GFP+ autophagosome vesicle number per cell in human H4 cells at 7.71 uM after 24 hrs by high throughput fluorescence microscopy relative to control. The method, boiled down:
as §3

Assay [11] deals with H4. Nature of the assay: Increase in light chain 3-GFP+ autophagosome vesicle intensity per cell in human H4 cells at 4.8 uM after 24 hrs by high throughput fluorescence microscopy relative to control. The method, boiled down:
(§6)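 H4 cells stably expressing LC3-GFP, seeded in 96-well plates and exposed to compound for 24 h; fixed in 4% paraformaldehyde, nuclei stained with 3 μg/ml DAPI. Automated fluorescence microscopy scored number, size and intensity of LC3-GFP spots; values expressed relative to DMSO-treated wells, rapamycin positive control. Triplicate wells, mean ± SD; experiments repeated three times.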

The test system of assay [12] is H4. Nature of the assay: Increase in long-lived protein degradation in human H4 cells after 4 hrs relative to control. More on the design: concentration or dose not given beside the values.
For assay [13], the system named is H4. As to the kind of experiment: Increase in long-lived protein degradation in human H4 cells after 2 hrs relative to control. More on the design: concentration or dose not given beside the values.
The test system of assay [14] is H4. As to the kind of experiment: Induction of light chain 3-GFP level in human H4 cells at 7.71 uM after 24 hrs by high throughput fluorescence microscopy relative to control. The method, boiled down:
as §1

For assay [15], the system named is H4. As to the kind of experiment: Increase in light chain 3-GFP+ autophagosome vesicle area per cell in human H4 cells at 7.71 uM after 24 hrs by high throughput fluorescence microscopy relative to control. The method, boiled down:
as §2

Assay [16] concerns H4. Nature of the assay: Increase in long-lived protein degradation in human H4 cells after 24 hrs relative to control. The arrangement: concentration or dose not given beside the values.
The test system of assay [17] is H4. Nature of the assay: Effect on FYVE-RFP+ vesicle intensity per cell in human H4 cells after 8 hrs relative to control. The arrangement: concentration or dose not given beside the values. The method, boiled down:
as §5

For assay [18], the system named is H4. Nature of the assay: Increase in light chain 3-GFP+ autophagosome vesicle area per cell in human H4 cells at 4.8 uM after 24 hrs by high throughput fluorescence microscopy relative to control. The method, boiled down:
as §6

Assay [19] has as its system H4. Nature of the assay: Effect on FYVE-RFP+ vesicle intensity per cell in human H4 cells after 4 hrs relative to control. The arrangement: concentration or dose not given beside the values. The procedure, abridged: as §5
In assay [20] the test system is H4. Nature of the assay: Increase in light chain 3-GFP+ autophagosome vesicle number per cell in human H4 cells at 7.4 uM after 24 hrs by high throughput fluorescence microscopy relative to control. The method, boiled down:
as §4

In assay [21] the test system is H4. As to the kind of experiment: Increase in light chain 3-GFP+ autophagosome vesicle area per cell in human H4 cells at 11.3 uM after 24 hrs by high throughput fluorescence microscopy relative to control. The method, boiled down: as §6
In assay [22] the test system is H4. Nature of the assay: Induction of light chain 3-GFP level in human H4 cells at 7.4 uM after 24 hrs by high throughput fluorescence microscopy relative to control. The method, boiled down: as §4
Assay [23] relates to H4. Nature of the assay: Increase in light chain 3-GFP+ autophagosome vesicle intensity per cell in human H4 cells at 11.3 uM after 24 hrs by high throughput fluorescence microscopy relative to control. The method, boiled down: as §6
For assay [24], the system named is H4. Nature of the assay: Increase in light chain 3-GFP+ autophagosome vesicle number per cell in human H4 cells at 12.7 uM after 24 hrs by high throughput fluorescence microscopy relative to control. The procedure, abridged:
as §3

The subject of assay [25] is H4. As to the kind of experiment: Increase in light chain 3-GFP+ autophagosome vesicle area per cell in human H4 cells at 12.7 uM after 24 hrs by high throughput fluorescence microscopy relative to control.
The test system of assay [26] is H4. Nature of the assay: Increase in light chain 3-GFP+ autophagosome vesicle intensity per cell in human H4 cells at 12.7 uM after 24 hrs by high throughput fluorescence microscopy relative to control.
The subject of assay [27] is H4. As to the kind of experiment: Induction of light chain 3-GFP level in human H4 cells at 12.7 uM after 24 hrs by high throughput fluorescence microscopy relative to control. The method, boiled down:
as §1

In assay [28] the test system is H4. As to the kind of experiment: Increase in light chain 3-GFP+ autophagosome vesicle intensity per cell in human H4 cells at 6.8 uM after 24 hrs by high throughput fluorescence microscopy relative to control. The procedure, abridged:
as §3

The test system of assay [29] is H4. Nature of the assay: Increase in light chain 3-GFP+ autophagosome vesicle number per cell in human H4 cells at 6.8 uM after 24 hrs by high throughput fluorescence microscopy relative to control. The procedure, abridged:
as §3

For assay [30], the system named is H4. As to the kind of experiment: Increase in light chain 3-GFP+ autophagosome vesicle area per cell in human H4 cells at 6.8 uM after 24 hrs by high throughput fluorescence microscopy relative to control. The method, boiled down: as §2
The test system of assay [31] is H4. Nature of the assay: Induction of light chain 3-GFP level in human H4 cells at 6.8 uM after 24 hrs by high throughput fluorescence microscopy relative to control. The procedure, abridged: as §1
The subject of assay [32] is H4. As to the kind of experiment: Increase in light chain 3-GFP+ autophagosome vesicle intensity per cell in human H4 cells at 3.8 uM after 24 hrs by high throughput fluorescence microscopy relative to control. The procedure, abridged: as §6
In assay [33] the test system is H4. As to the kind of experiment: Induction of light chain 3-GFP level in human H4 cells at 3.8 uM after 24 hrs by high throughput fluorescence microscopy relative to control. The method, boiled down: as §4
Assay [34] concerns H4. Nature of the assay: Increase in light chain 3-GFP+ autophagosome vesicle number per cell in human H4 cells at 3.8 uM after 24 hrs by high throughput fluorescence microscopy relative to control. The method, boiled down:
as §6

The test system of assay [35] is H4. Nature of the assay: Increase in light chain 3-GFP+ autophagosome vesicle area per cell in human H4 cells at 3.8 uM after 24 hrs by high throughput fluorescence microscopy relative to control. The method, boiled down: as §6

For the compound `C[C@H]([C@H](C)N1CC(=O)NC(=O)C1)N1CC(=O)NC(=O)C1`, the Activity is 339.59% in the assay with H4 [1], 402.47% in the assay with H4 [2], 45.03% in the assay on H4 [3] and 483.18% with H4 [4].

On to `NCCNS(=O)(=O)c1cccc2cnccc12`, for which the Activity with H4 [5] was 181.04%; in the assay on H4 [6], 49.3%; in the assay on H4 [7], 156.16%; in the assay on H4 [8] it was 100.94%; in the assay with H4 [9], 102.35%; in the assay on H4 [10] it was 130.98%. Moreover, the Activity was 15083% with H4 [11]; 96.55% in the assay with H4 [12]; 91.55% in the assay with H4 [13]; 96.7% with H4 [14]; 139.79% in the assay on H4 [15]; 96.19% with H4 [16]. Moreover, the results for the Activity in the assay with H4 [17], with H4 [18] and with H4 [19] were 83.01%, 172.66% and 79.63%, respectively.

As for `C[C@@]1(CO)[C@H](O)CC[C@@]2(C)[C@H]1CC[C@H]1C[C@@H]3C[C@@]12CC[C@]3(O)CO` [APHIDICOLIN], the Activity in the assay on H4 [20] came out at 216.53%; in the assay on H4 [21] it was 275.5%; in the assay with H4 [22], 73.06%; in the assay on H4 [23], 350.13%.

Take `C[C@@]12C(=O)OC(=O)[C@]1(C)[C@H]1CC[C@@H]2O1` [CANTHARIDIN]: the Activity with H4 [24] is 259.49%; with H4 [25], 332.84%; with H4 [26], 463.81%; in the assay with H4 [27] it was 24.47%.

For the compound `COc1cc(/C=C/C(=O)CC(=O)/C=C/c2ccc(O)c(OC)c2)ccc1O` [CURCUMIN], the Activity is listed as 249.22% in the assay with H4 [28], 59.32% in the assay with H4 [29], 228.38% with H4 [30] and 59.32% in the assay with H4 [31].

As for `C/C=C(/C)C(=O)O[C@H]1C(C)=C2[C@H]([C@@H]1OC(=O)CCCCCCC)[C@@](C)(OC(C)=O)C[C@H](OC(=O)CCC)[C@@]1(O)[C@H]2OC(=O)[C@@]1(C)O` [THAPSIGARGIN], the Activity in the assay with H4 [32] was determined as 187.15%; in the assay on H4 [33], 63.77%; with H4 [34] it was 193.06%; in the assay with H4 [35] it was 199.81%.
